Measured values from ChEMBL document CHEMBL4304759, “Identifying Novel Anti-Osteoporosis Leads with a Chemotype-Assembly Approach” (J Med Chem, 2019).

System: BMDM
Assay: Anti-osteoporosis activity in C57BL/6 mouse bone marrow macrophages assessed as inhibition of M-CSF/RANKL-induced osteoclast differentiation supplemented with fresh medium containing compounds every 2 days for 5 measured post-last dose by TRAP staining based assay
Format: functional, cell-based
Conditions: C57BL/6, BMDM, 5 days
Method in brief: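 Mouse (C57BL/6, 6-week) BMMs were plated at 6×10³ cells/well with M-CSF 30 ng/mL overnight, then given complete α-MEM with M-CSF and GST-rRANKL 100 ng/mL plus compound at varied concentrations, refreshed every 2 days. At day 5 cells were fixed in 4% paraformaldehyde and TRAcP-stained; TRAcP+ cells with >3 nuclei were counted.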

SMILES: Cc1csc(NC(=O)Cn2cc(-c3ccncc3)nn2)n1
- IC50: 100 nM

SMILES: COc1ccc(-c2cn(CC(=O)Nc3nc(C)cs3)nn2)cc1
- IC50: 3890 nM

SMILES: COc1ccc(-c2cn(CC(=O)Nc3cc(C)on3)nn2)cc1
- IC50: > 30000 nM

SMILES: Cc1nc(NC(=O)/C=C/c2ccc3c(c2)OCO3)sc1C
- IC50: 8110 nM

SMILES: O=C(Cn1cc(-c2ccc([N+](=O)[O-])cc2)nn1)Nc1nccs1
- IC50: 1040 nM

SMILES: Cc1cc(NC(=O)Cn2cc(-c3cccs3)nn2)no1
- IC50: > 30000 nM

SMILES: CCCN1C(=O)c2ccc(C(=O)Nc3nccs3)cc2C1=O
- IC50: 10000 nM

SMILES: N#Cc1ccc(-c2cn(CC(=O)Nc3nc4ccccc4s3)nn2)cc1
- IC50: > 30000 nM

SMILES: O=C(Cn1cc(-c2cccc(Cl)c2)nn1)Nc1nccs1
- IC50: > 30000 nM

SMILES: Cc1cc(NC(=O)Cn2cc(-c3ccc(C#N)cc3)nn2)no1
- IC50: 9320 nM

SMILES: CCOC(=O)c1sc(NC(=O)Cn2cc(-c3ccccc3Cl)nn2)nc1C
- IC50: 130 nM

SMILES: Cc1ccc(-c2csc(NCc3ccc(C)o3)n2)cc1
- IC50: 1190 nM

SMILES: COc1cccc(OC)c1C(=O)Nc1nc(C)c(C(C)=O)s1
- IC50: 2140 nM

SMILES: CCOC(=O)c1sc(NC(=O)Cn2cc(-c3ccc([N+](=O)[O-])cc3)nn2)nc1C
- IC50: 1840 nM

SMILES: O=C(Nc1nc2ccccc2s1)c1cc2ccccc2c(=O)o1
- IC50: 5130 nM

SMILES: O=C(Cn1cc(-c2ccc(F)cc2)nn1)Nc1nc2ccccc2s1
- IC50: > 30000 nM

SMILES: O=C(Cn1cc(-c2ccc(Cl)cc2)nn1)Nc1nccs1
- IC50: 1100 nM

SMILES: O=C(Cn1cc(-c2cccs2)nn1)Nc1nc2ccccc2s1
- IC50: 21400 nM

SMILES: COc1cccc(-c2cn(-c3ccc(C(F)(F)F)cc3)nc2C(=O)NCCCN(C)C)c1
- IC50: > 30000 nM

SMILES: COc1cccc(-c2cn(-c3ccc(C(F)(F)F)cc3)nc2C(=O)N2CCN(c3ncccn3)CC2)c1
- IC50: > 30000 nM

SMILES: Nc1cccc(-c2cn(CC(=O)Nc3nc4ccccc4s3)nn2)c1
- IC50: 1110 nM

SMILES: Cc1cc(NC(=O)Cn2cc(-c3ccccc3Cl)nn2)no1
- IC50: > 30000 nM

SMILES: O=C(Cn1cc(-c2ccncc2)nn1)Nc1nc2ccccc2s1
- IC50: 50 nM

SMILES: Cc1ccc(-c2csc(NC(=O)c3ccc(C)o3)n2)cc1
- IC50: 4030 nM

SMILES: O=C(Cn1cc(-c2ccccc2Cl)nn1)Nc1nccs1
- IC50: 60 nM

SMILES: CCOC(=O)c1sc(NC(=O)Cn2cc(-c3ccc(F)cc3)nn2)nc1C
- IC50: 660 nM

SMILES: O=C(Cn1cc(-c2ccc(Cl)cc2)nn1)Nc1nc2ccccc2s1
- IC50: 130 nM

SMILES: Cc1cc(NC(=O)Cn2cc(-c3ccncc3)nn2)no1
- IC50: 430 nM

SMILES: COc1cccc(-c2cn(-c3ccc(C(F)(F)F)cc3)nc2C(=O)NC2CCCCC2)c1
- IC50: > 30000 nM

SMILES: CCOC(=O)c1ccccc1SCC(=O)Nc1nccs1
- IC50: 3980 nM

SMILES: CCOC(=O)c1sc(NC(=O)Cn2cc(-c3ccc(OC)cc3)nn2)nc1C
- IC50: 2330 nM

SMILES: CC(C)Oc1ccccc1C(=O)Nc1nccs1
- IC50: 12600 nM

SMILES: COc1ccc(-c2cn(CC(=O)Nc3nc4ccccc4s3)nn2)cc1
- IC50: 1330 nM

SMILES: C#Cc1ccc(-c2cn(CC(=O)Nc3nccs3)nn2)cc1
- IC50: > 30000 nM

SMILES: C#Cc1ccc(-c2cn(CC(=O)Nc3cc(C)on3)nn2)cc1
- IC50: > 30000 nM

SMILES: Cc1csc(NC(=O)Cn2cc(-c3ccc(Cl)cc3)nn2)n1
- IC50: 520 nM

SMILES: Cc1csc(NC(=O)Cn2cc(-c3ccc(C(=O)O)cc3)nn2)n1
- IC50: > 30000 nM

SMILES: Cc1csc(NC(=O)Cn2cc(-c3ccc(F)cc3)nn2)n1
- IC50: 250 nM

SMILES: Nc1cccc(-c2cn(CC(=O)Nc3nccs3)nn2)c1
- IC50: 1270 nM

SMILES: Cc1csc(NC(=O)Cn2cc(-c3ccc([N+](=O)[O-])cc3)nn2)n1
- IC50: 190 nM

SMILES: COc1cccc(-c2cn(-c3ccc(C(F)(F)F)cc3)nc2C(=O)N2CCc3ccccc3C2)c1
- IC50: > 30000 nM

SMILES: O=C(Cn1cc(-c2cccs2)nn1)Nc1nccs1
- IC50: > 30000 nM

SMILES: CCOC(=O)c1sc(NC(=O)Cn2cc(-c3ccc(C#N)cc3)nn2)nc1C
- IC50: 310 nM

SMILES: O=C(Cn1cc(-c2ccc(F)cc2)nn1)Nc1nccs1
- IC50: 190 nM

SMILES: O=C(NCc1ccco1)c1cc2ccccc2c(=O)o1
- IC50: 4240 nM

SMILES: COc1ccc(-c2cn(CC(=O)Nc3nccs3)nn2)cc1
- IC50: 510 nM

SMILES: Cc1cc(NC(=O)Cn2cc(-c3ccc([N+](=O)[O-])cc3)nn2)no1
- IC50: 1220 nM

SMILES: Cc1cnc(NC(=O)c2ccc3c(c2)OCO3)s1
- IC50: > 30000 nM

SMILES: O=C(c1cc2ccccc2s1)N1CCOCC1
- IC50: 3150 nM

SMILES: N#Cc1ccc(-c2cn(CC(=O)Nc3nccs3)nn2)cc1
- IC50: 270 nM

SMILES: N#Cc1ccc(C(=O)Nc2nccs2)cc1
- IC50: > 30000 nM

SMILES: CCOc1cc(C(=O)Nc2nccs2)cc(OCC)c1OCC
- IC50: 6750 nM

SMILES: Cc1cc(NC(=O)Cn2cc(-c3ccc(F)cc3)nn2)no1
- IC50: > 30000 nM

SMILES: Cc1csc(NC(=O)Cn2cc(-c3cccs3)nn2)n1
- IC50: 40 nM

SMILES: CCCn1c(=O)c(C(=O)Nc2nccs2)c(O)c2ccccc21
- IC50: 3980 nM

SMILES: O=C(Cn1cc(-c2ccc([N+](=O)[O-])cc2)nn1)Nc1nc2ccccc2s1
- IC50: 3280 nM

SMILES: Cc1csc(NC(=O)Cn2cc(-c3ccccc3Cl)nn2)n1
- IC50: 1240 nM

SMILES: CCOC(=O)c1sc(NC(=O)Cn2cc(-c3ccncc3)nn2)nc1C
- IC50: 120 nM

SMILES: Cc1cc(NC(=O)Cn2cc(-c3cccc(Cl)c3)nn2)no1
- IC50: > 30000 nM

SMILES: CCOC(=O)c1sc(NC(=O)Cn2cc(-c3cccs3)nn2)nc1C
- IC50: 20 nM

SMILES: CCOC(=O)c1sc(NC(=O)Cn2cc(-c3ccc(Cl)cc3)nn2)nc1C
- IC50: 180 nM

SMILES: COC(=O)c1ccc(-c2cn(CC(=O)Nc3cc(C)on3)nn2)cc1
- IC50: > 30000 nM

SMILES: Cc1cc(NC(=O)Cn2cc(-c3ccc(Cl)cc3)nn2)no1
- IC50: 1910 nM

SMILES: Cc1csc(NC(=O)Cn2cc(-c3cccc(N)c3)nn2)n1
- IC50: 250 nM

SMILES: COC(=O)c1ccc(-c2cn(CC(=O)Nc3nc(C)cs3)nn2)cc1
- IC50: > 30000 nM

SMILES: O=C(C1=C(O)C(=O)N(CCCn2ccnc2)[C@@H]1c1cccc(O)c1)c1ccc2c(c1)OCCO2
- IC50: 2700 nM

SMILES: O=C(Cn1cc(-c2ccccc2Cl)nn1)Nc1nc2ccccc2s1
- IC50: > 30000 nM

SMILES: COC(=O)c1ccc(-c2cn(CC(=O)Nc3nc4ccccc4s3)nn2)cc1
- IC50: > 30000 nM
